According to ChEMBL document CHEMBL4334471, “Discovery of 1,8-disubstituted-[1,2,3]triazolo[4,5-c]quinoline derivatives as a new class of Hippo signaling pathway inhibitors” (Bioorg Med Chem Lett, 2019):
pIC50: −log10 of the molar value.

Columns and labels:
[1] = biological target: cAMP-dependent protein kinase catalytic subunit PRKX (Homo sapiens) (UniProt P51817); assay: Inhibition of recombinant human full length PrKX assessed as residual activity at 10 uM using RRRLSFAEPG as substrate incubated for 40 mins in presence of [gamma33P]ATP by scintillation counting based radiometry assay relative to control
[2] = biological target: Serine/threonine-protein kinase Nek1 (Homo sapiens) (UniProt Q96PY6); assay: Inhibition of recombinant human NEK1 (1 to 505 residues) assessed as residual activity at 10 uM using RLGRDKYKTLRQI as substrate measured after 40 mins in presence of [gamma33P]ATP by scintillation counting based radiometry assay relative to control
[3] = biological target: Mitogen-activated protein kinase kinase kinase kinase 5 (Homo sapiens) (UniProt Q9Y4K4); assay: Inhibition of recombinant human MAP4K5 assessed as residual activity at 10 uM using myelin basic protein as substrate incubated for 40 mins in presence of [gamma-33ATP by scintillation counting based radiometry assay relative to control
[4] = biological target: Tyrosine-protein kinase Fer (Homo sapiens) (UniProt P16591); assay: Inhibition of recombinant human FER (541 to end residues) assessed as residual activity at 10 uM using KKKSPGEYVNIEF as substrate at 40 mins in presence of [gamma-33ATP] by scintillation counting based radiometry assay relative to control
Sequence of Tyrosine-protein kinase Fer (Homo sapiens) (P16591 whole entry, looked up, the tested form may be a part): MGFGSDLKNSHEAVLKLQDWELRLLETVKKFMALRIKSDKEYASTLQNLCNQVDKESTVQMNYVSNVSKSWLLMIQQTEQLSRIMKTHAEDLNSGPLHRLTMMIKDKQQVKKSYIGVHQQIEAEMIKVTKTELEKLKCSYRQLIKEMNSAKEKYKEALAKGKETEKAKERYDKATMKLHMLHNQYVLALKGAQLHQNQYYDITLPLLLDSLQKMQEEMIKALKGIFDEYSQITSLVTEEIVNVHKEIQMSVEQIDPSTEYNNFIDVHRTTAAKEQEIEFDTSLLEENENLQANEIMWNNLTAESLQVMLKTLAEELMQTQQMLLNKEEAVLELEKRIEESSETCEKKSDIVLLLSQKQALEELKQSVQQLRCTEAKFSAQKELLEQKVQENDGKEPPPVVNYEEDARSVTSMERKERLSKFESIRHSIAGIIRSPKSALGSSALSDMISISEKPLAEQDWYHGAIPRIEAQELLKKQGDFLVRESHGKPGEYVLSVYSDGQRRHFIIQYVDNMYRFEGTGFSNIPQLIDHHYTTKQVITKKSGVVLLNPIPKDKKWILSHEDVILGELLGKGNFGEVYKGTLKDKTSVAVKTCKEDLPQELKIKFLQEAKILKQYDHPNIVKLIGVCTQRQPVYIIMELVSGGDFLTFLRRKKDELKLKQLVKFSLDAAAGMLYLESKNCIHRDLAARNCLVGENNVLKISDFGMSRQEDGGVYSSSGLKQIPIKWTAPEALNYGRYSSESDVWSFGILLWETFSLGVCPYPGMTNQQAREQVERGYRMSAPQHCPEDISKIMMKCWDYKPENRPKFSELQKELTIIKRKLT

[5] = biological target: Serine/threonine-protein kinase ULK1 (Homo sapiens) (UniProt O75385); assay: Inhibition of recombinant human ULK1 (1 to 314 residues) assessed as residual activity at 10 uM using casein as substrate incubated for 40 mins in presence of [gamma33P]ATP by scintillation counting based radiometry assay relative to control
Sequence of Serine/threonine-protein kinase ULK1 (Homo sapiens) (O75385 whole entry, the tested form may be a part): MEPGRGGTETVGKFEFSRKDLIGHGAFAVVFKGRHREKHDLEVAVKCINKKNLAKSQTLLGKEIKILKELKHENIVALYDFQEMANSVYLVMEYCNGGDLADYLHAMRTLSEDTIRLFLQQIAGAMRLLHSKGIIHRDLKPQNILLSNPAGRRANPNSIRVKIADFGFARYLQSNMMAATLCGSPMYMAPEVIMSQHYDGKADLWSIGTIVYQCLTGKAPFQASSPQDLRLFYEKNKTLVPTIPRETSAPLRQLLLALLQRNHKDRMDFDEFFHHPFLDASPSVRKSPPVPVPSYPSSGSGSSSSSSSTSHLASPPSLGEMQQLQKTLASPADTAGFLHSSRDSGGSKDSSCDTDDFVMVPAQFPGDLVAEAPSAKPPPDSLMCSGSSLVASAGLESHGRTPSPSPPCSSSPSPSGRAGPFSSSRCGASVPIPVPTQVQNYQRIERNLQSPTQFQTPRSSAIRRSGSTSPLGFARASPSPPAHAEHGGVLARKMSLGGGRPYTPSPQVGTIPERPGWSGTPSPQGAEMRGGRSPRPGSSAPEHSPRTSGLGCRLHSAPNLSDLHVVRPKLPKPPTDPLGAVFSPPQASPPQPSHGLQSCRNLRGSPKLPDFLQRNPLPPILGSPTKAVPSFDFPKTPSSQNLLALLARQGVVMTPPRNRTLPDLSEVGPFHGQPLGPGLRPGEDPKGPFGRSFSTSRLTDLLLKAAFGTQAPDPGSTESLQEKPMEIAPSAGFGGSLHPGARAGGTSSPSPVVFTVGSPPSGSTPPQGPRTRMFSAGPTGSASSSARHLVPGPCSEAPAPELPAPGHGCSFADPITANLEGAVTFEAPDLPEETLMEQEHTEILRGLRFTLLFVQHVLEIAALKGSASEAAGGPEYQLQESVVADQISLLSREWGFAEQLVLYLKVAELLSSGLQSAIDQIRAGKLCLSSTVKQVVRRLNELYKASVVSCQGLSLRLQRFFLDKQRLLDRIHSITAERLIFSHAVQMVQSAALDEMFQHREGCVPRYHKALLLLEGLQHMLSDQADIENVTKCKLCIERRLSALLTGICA

[6] = biological target: Calcium/calmodulin-dependent protein kinase type 1G (Homo sapiens) (UniProt Q96NX5); assay: Inhibition of recombinant full length human CaMKIgamma assessed as residual activity at 10 uM using KKLRRTLSFAEPG as substrate incubated for 40 mins in presence of [gamma-33ATP] by scintillation counting based radiometry assay relative to control
[7] = biological target: Leukocyte tyrosine kinase receptor (Homo sapiens) (UniProt P29376); assay: Inhibition of recombinant human LTK (450 to end residues) assessed as residual activity at 10 uM using GEEPLYWSFPAKK as substrate after 40 mins in presence of [gamma-33ATP] by scintillation counting based radiometry assay relative to control
[8] = biological target: cAMP-dependent protein kinase catalytic subunit alpha (Homo sapiens) (UniProt P17612); assay: Inhibition of recombinant human PKA assessed as residual activity at 10 uM relative to control
[9] = biological target: CDK7/Cyclin H/MNAT1 (Homo sapiens) (UniProt P51946+P50613+P51948); assay: Inhibition of recombinant full length human CDK7/cyclinH/MAT1 assessed as residual activity at 10 uM using peptide as substrate incubated for 40 mins in presence of [gamma-33ATP] by scintillation counting based radiometry assay relative to control; format: protein-complex assay
A549 [10] = assay: Inhibition of hippo signalling protein in human A549 cells cotransfected with CTGF promoter-driven firefly luciferase and CMV promoter-driven renilla luciferase gene assessed as increase in CTGF expression at 10 uM incubated for 24 hrs by dual-luciferase gene assay relative to control
[11] = biological target: Ephrin type-A receptor 8 (Homo sapiens) (UniProt P29322); assay: Inhibition of recombinant human EphA8 (615 to 911 residues) assessed as residual activity at 10 uM using KTFCGTPEYLAPEVRREPRILSEEEQEMFRDFDYIADWC as substrate at 40 mins in presence of [gamma-33ATP] by scintillation counting based radiometry assay relative to control
[12] = biological target: Serine-protein kinase ATM (Homo sapiens) (UniProt Q13315); assay: Inhibition of recombinant full-length human ATM assessed as residual activity at 10 uM using GST-cMyc-p53 as substrate measured after 40 mins by ELISA relative to control
Sequence of Serine-protein kinase ATM (Homo sapiens) (Q13315 whole entry): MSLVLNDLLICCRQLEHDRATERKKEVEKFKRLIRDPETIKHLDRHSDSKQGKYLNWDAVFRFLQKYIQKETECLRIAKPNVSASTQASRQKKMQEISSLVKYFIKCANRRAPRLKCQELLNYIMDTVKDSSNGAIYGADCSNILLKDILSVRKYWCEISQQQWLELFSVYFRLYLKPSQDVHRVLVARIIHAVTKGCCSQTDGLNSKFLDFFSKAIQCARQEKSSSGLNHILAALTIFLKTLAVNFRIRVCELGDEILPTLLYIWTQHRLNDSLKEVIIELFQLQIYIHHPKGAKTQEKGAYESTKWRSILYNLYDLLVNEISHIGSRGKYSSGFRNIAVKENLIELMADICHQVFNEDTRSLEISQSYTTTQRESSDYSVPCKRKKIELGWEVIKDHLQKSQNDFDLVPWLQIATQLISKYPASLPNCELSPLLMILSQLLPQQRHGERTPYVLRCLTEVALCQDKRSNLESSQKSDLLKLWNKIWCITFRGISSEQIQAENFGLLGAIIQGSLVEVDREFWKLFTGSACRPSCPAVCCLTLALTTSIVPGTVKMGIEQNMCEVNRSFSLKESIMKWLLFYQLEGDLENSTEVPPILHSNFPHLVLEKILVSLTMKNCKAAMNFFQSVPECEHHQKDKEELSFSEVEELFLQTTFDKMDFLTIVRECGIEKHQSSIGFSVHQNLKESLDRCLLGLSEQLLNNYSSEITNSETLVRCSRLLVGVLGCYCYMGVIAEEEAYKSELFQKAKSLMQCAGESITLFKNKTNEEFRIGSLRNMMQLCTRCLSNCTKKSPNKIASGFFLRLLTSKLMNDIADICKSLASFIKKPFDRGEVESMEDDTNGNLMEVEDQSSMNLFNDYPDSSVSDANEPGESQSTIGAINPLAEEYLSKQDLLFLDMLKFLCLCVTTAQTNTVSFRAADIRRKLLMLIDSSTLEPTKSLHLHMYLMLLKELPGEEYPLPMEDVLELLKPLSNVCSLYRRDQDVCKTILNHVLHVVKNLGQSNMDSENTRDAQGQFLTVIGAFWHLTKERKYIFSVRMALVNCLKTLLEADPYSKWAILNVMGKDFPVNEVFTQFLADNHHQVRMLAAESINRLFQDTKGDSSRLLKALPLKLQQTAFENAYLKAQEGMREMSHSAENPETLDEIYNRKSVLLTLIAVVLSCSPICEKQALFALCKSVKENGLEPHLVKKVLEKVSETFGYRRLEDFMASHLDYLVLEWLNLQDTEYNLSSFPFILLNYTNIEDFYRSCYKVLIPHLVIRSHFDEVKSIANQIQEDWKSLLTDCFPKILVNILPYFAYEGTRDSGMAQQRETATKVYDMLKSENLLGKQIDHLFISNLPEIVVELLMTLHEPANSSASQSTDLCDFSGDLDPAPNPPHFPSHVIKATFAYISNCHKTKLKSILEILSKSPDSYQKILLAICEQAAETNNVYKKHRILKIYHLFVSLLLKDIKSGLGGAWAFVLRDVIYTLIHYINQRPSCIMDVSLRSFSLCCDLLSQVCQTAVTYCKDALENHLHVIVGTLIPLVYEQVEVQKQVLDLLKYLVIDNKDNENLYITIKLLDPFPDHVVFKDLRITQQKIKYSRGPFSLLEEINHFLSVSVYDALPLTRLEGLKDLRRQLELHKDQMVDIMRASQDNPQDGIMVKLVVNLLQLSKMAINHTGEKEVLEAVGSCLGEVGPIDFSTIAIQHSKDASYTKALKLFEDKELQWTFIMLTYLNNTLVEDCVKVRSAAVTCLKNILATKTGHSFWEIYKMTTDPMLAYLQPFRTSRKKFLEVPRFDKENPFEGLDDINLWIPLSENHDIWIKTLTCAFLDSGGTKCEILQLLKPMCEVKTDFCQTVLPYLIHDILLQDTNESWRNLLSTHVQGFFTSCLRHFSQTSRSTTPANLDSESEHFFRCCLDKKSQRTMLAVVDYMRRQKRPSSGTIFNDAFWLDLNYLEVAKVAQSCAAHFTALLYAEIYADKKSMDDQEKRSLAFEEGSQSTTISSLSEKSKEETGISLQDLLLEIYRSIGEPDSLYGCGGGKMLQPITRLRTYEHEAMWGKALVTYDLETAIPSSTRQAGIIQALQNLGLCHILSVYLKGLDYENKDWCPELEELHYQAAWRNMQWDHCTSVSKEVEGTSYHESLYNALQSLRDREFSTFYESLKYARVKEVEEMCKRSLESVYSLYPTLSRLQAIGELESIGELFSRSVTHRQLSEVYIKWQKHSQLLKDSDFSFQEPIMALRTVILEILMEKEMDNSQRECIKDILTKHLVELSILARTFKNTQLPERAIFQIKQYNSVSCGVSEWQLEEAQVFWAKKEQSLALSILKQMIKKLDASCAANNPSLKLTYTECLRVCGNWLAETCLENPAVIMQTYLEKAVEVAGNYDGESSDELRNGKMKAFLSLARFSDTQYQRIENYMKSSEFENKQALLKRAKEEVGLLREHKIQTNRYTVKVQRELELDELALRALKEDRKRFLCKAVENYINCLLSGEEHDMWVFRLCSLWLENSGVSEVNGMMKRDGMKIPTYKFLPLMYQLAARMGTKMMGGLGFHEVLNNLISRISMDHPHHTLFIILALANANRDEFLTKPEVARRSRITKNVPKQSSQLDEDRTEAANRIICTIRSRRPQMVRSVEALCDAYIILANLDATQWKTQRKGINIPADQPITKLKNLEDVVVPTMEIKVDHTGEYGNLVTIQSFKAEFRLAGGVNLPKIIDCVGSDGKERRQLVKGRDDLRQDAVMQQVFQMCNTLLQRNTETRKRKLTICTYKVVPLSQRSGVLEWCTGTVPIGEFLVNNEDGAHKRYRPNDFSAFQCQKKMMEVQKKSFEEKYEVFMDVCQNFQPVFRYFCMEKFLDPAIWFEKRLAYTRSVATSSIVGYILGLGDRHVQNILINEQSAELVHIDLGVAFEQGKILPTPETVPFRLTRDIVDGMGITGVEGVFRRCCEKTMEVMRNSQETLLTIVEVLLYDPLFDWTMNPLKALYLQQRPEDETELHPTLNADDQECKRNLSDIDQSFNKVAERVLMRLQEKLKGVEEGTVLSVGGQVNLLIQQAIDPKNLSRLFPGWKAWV

[13] = biological target: Serine/threonine-protein kinase 3 (Homo sapiens, UniProt Q13188); assay: Inhibition of recombinant human MST2 (2 to end residues) assessed as residual activity using myelin basic protein as substrate measured after 40 mins in presence of [gamma33P]ATP by scintillation counting based radiometry assay
[14] = biological target: Serine/threonine-protein kinase NIM1 (Homo sapiens) (UniProt Q8IY84); assay: Inhibition of recombinant full length human NIM1 assessed as residual activity at 10 uM using KKKVSRSGLYRSPSMPENLNRPR as substrate measured after 40 mins in presence of [gamma33P]ATP by scintillation counting based radiometry assay relative to control
[15] = test system: Angiopoietin-1 receptor (Homo sapiens), Q02763 [Q939H,Q940H,R849W]; assay: Inhibition of recombinant human TIE2 Q939H/Q940H/R849W mutant (771 to end residues) assessed as residual activity at 10 uM using EFPIYDFLPAKKK as substrate incubated for 40 mins in presence of [gamma33P]ATP by scintillation counting based radiometry assay relative to control
Homo sapiens = species on record: Homo sapiens; assay: Inhibition of recombinant full-length human ATR/ATRIP M211T mutant assessed as residual activity at 10 uM using GST-cMyc-p53 as substrate measured after 40 mins by fluorescence assay relative to control
[16] = test system: Dual specificity protein kinase TTK (Homo sapiens), P33981 [S389A]; assay: Inhibition of recombinant full-length human TTK S389A mutant assessed as residual activity at 10 uM using MBP as substrate incubated for 40 mins in presence of [gamma33P]ATP by scintillation counting based radiometry assay relative to control
A549 [17] = assay: Inhibition of hippo signalling protein in human A549 cells cotransfected with CTGF promoter-driven firefly luciferase and CMV promoter-driven renilla luciferase gene incubated for 24 hrs by dual-luciferase gene assay; format: cell-based
Outline: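 Dual-luciferase reporter read-out in A549-CTGF cells after 24 h culture with compound. Firefly luciferase is expressed relative to DMSO-treated cells, set as 1. Screening used 10 µM. Values are mean ± SEM of three independent experiments.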

[18] = biological target: CDK4/Cyclin D3 (Homo sapiens) (UniProt P11802+P30281); assay: Inhibition of recombinant full length human CDK4/CyclinD3 assessed as residual activity at 10 uM using Rb fragment as substrate incubated for 40 mins in presence of [gamma-33ATP] by scintillation counting based radiometry assay relative to control; format: protein-complex assay
[19] = test system: Ribosomal protein S6 kinase beta-1 (Homo sapiens), P23443 [T412E]; assay: Inhibition of recombinant human p70S6K T412E mutant (1 to 421 residues) assessed as residual activity at 10 uM using KKRNRTLTV as substrate measured after 40 mins in presence of [gamma33P]ATP by scintillation counting based radiometry assay relative to control
[20] = biological target: Tau-tubulin kinase 1 (Homo sapiens) (UniProt Q5TCY1); assay: Inhibition of recombinant human TTBK1 (1 to 479 residues) assessed as residual activity at 10 uM using casein as substrate incubated for 40 mins in presence of [gamma33P]ATP by scintillation counting based radiometry assay relative to control

SMILES: C[C@@H](c1ccccc1)n1nnc2cnc3ccc(-c4cnc5[nH]ccc5c4)cc3c21
- Activity [1]: 97%
- Activity [2]: 23%
- Activity [3]: 62%
- Activity [4]: 83%
- Activity [5]: 91%
- Activity [6]: 47%
- Activity [7]: 39%
- Activity [8]: 82%
- Activity [9]: 80%
- fold change (FC) (A549 [10]): 13.5
- Activity [11]: 73%
- Activity [12]: 0%
- pIC50 [13]: < 5.00
- Activity [14]: 99%
- Activity [15]: 103%
- Activity (Homo sapiens): 40%
- Activity [16]: 2%
- inhibition (A549 [17]): Dose-dependent effect
- Activity [18]: 74%
- Activity [19]: 54%
- Activity [20]: 91%
